Screening data: PubChem, several laboratories
In the library only some 3.6% were active in any assay of this set; here they are far more common.
STAT3 act: IL-6 driven STAT3 reporter potentiators, primary screen, U3A cells, luciferase, luminescence, MLSCN library; 0.91% of 190,000 active; AID 871, 2007; activation (% of control), % at 5.6 µM; IL-6 STAT3-luciferase reporter; 100% = signal with IL-6 EC80 alone;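 active means activation above the screen-wide mean of compound activation plus 3 SD, cut at about 130% in these data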
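Material: human U3A cells carrying STAT3-luciferase construct. Measured by: reporter luminescence signal. Timing: compound 1 h, then IL-6 6 h at 37 °C.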
PERK inhibitor: block of dimerizer-induced PERK translation repression, primary screen, PERK inhibitor project, CHO PERK-DD cells, SEAP luminescence, HTS; Eukaryotic translation initiation factor 2-alpha kinase 3 (Homo sapiens), Q9NZJ5; CHO PERK-DD fusion, SEAP luminescence translation reporter; inhibition, % at 5.6 µM; 0.17% of 220,000 active; AID 1416, 2008;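 active means inhibition above the mean inhibition of all tested compounds plus 3 SD, set separately per screening campaign, cut at about 2.9% in these data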;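 further: PERK kinase domain activated by AP20187 dimerizer at 100 nM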
HSF1 inh: HSF1 inhibitors in luciferase reporter cells, primary screen, cell-based, NIH3T3, luminescence. NIH3T3-HGL HSE-luciferase, MG132-induced, luminescence 8 h; stronger effect = lower value. activity change, negative = inhibition, % at 7.5 µM (by protocol). 0.77% of 300,000 active. AID 2098, 2009;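 active means more than half of replicate wells show activity change below -50%, luminescence cut by over half; inconclusive means some wells, but at most half, below -50%; inactive means no replicate well below -50%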;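 further: luciferase reports HSF-1 transcriptional activity via heat shock element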
PolyA inh: polyadenylation inhibitors in yeast reporter cells, primary screen, luminescence, S. cerevisiae; S. cerevisiae SKY197-pL101 polyadenylation reporter, beta-gal luminescence; efflux-impaired pdr1/pdr3 knockout yeast; score 100 = 6 SD above DMSO; activity score, % at 12 µM; 0.02% of 300,000 active;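 active means lowest replicate activity score at least 50, where 100 means six control SD above control mean; inconclusive means lowest score under 50 but half or more replicates reach 50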;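 further: yeast exposed to compound for 9 h at 30 °C; higher score means more reporter readthrough which indicates perturbed polyadenylation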
Hsp70 activator: Hsp70 transcriptional activators, primary screen, cell-based, HeLa, Hsp70 promoter luciferase, luminescence, 10 µM | 0.04% of 200,000 active | AID 1203, 2008 | HeLa Hsp70 promoter luciferase reporter; scaled: vehicle 0, proteasome-inhibitor control 100% | activation, % at 10 µM;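 active means activation above the mean across all tested compounds plus 3 SD, cutoff set per campaign, cut at about 5.5% in these data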
AHR act: AHR activators, primary screen, cell-based, luminescence, luciferase reporter, human; 2.5% of 320,000 active; AHR-responsive luciferase reporter cells; Aryl hydrocarbon receptor (Homo sapiens), P35869; AID 2796, 2010; activation, % at 5 µM; in the data active means activation above about 47%
Target sequence (P35869 whole entry, looked up): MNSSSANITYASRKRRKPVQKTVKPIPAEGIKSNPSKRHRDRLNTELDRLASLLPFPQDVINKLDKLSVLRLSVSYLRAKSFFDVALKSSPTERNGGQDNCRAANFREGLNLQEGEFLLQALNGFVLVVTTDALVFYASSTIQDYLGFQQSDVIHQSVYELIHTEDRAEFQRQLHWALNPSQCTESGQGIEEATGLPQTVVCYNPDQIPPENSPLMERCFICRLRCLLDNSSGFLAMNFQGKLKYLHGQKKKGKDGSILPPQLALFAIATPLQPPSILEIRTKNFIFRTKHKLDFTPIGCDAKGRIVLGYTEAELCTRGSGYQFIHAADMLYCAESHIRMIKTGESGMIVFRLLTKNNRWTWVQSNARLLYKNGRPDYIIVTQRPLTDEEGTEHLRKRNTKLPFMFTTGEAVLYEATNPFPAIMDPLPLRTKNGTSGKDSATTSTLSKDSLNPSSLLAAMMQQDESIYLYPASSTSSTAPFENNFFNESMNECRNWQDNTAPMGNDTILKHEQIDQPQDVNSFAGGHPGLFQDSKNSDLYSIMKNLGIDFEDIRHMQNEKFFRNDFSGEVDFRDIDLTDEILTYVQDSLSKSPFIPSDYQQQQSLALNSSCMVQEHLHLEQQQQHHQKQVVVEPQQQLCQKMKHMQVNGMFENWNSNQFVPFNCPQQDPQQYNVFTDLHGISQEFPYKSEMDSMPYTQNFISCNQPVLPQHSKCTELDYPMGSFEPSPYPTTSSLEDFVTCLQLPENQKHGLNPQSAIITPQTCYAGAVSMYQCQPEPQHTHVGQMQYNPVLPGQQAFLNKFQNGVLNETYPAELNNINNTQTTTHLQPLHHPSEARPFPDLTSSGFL
Each line names hits and unclear results; the compound was inactive in the other large screens.

COc1cccc(NC(=O)c2cc([N+](=O)[O-])ccc2NCc2cccnc2)c1	AHR act 66.3
O=C1C=C(N(CCO)Cc2ccccc2)c2ccccc2C1=O	none (no result: AHR act)
CC1=Nc2cc(C(=O)NCC3CCCO3)ccc2Sc2ccc(C)cc21 (stereo unspecified)	none (no result: STAT3 act, PERK inhibitor, Hsp70 activator)
COc1cccc(OC)c1-c1nn2c(-c3cc(-c4ccccc4)n[nH]3)nnc2s1	AHR act 94
Brc1ccc(/C=N/Nc2ccc3ccccc3n2)cc1	AHR act 69
C=CCn1c(O)c(N=NC(=O)CNC(=O)Cc2ccccc2)c2ccccc21	AHR act 53 (no result: STAT3 act, PERK inhibitor, Hsp70 activator)
Cc1ccc(-n2c(C)cc(C3=NNC(=NC4CC4)SC3)c2C)cc1C	AHR act 51
CCC1(c2ccccc2)NC(=O)N(CC(=O)NCc2ccc(OC)cc2)C1=O (stereo unspecified)	none (no result: STAT3 act, PERK inhibitor, Hsp70 activator)
Cc1cc(C(=O)O)ccc1-n1c(C)ccc1C	PERK inhibitor 3.3
CN(CC(=O)Nc1ccc(F)cc1)S(=O)(=O)c1ccc2c(c1)c(=O)n(C)c(=O)n2C	none (no result: STAT3 act, PERK inhibitor, Hsp70 activator)
COc1ccc(NC(=O)c2cccc(S(=O)(=O)Nc3ccc(Br)cc3)c2)cn1	none
CC(=O)N(C)c1ccc(NC(=S)Nc2cccc3ccccc23)cc1	none
O=C(Nc1ccc2c(c1)C(=O)NC2=O)c1cccc(C(F)(F)F)c1	AHR act 53 (no result: STAT3 act, PERK inhibitor, Hsp70 activator)
Cc1ccn2c(CNCC3COCCO3)c(C(=O)N3CCCCCC3)nc2c1 (stereo unspecified)	none (no result: STAT3 act, PERK inhibitor, Hsp70 activator)
NNC(=O)c1sc(-c2ccccc2)cc1N	AHR act 66
CC(C)NC(=O)CN1CCC(c2nc3ccccc3[nH]2)CC1	none (no result: STAT3 act, PERK inhibitor, Hsp70 activator)
O=c1c(-c2ccc(F)cc2)[n+]([O-])c2ccccc2n1OCc1ccccn1	none
CN(C(=O)c1cc2c(=O)n3ccccc3nc2n1C)C1CCCCC1	none (no result: STAT3 act, PERK inhibitor, Hsp70 activator)
CC1CCN(c2ccc(-c3ccc(NC(=O)C(F)(F)F)cc3)nn2)CC1	AHR act 50 (no result: STAT3 act, PERK inhibitor, Hsp70 activator)
c1ccc(C2Nc3ccccc3-c3nc4ccccc4n32)cc1 (stereo unspecified)	none
COc1cc(C(=O)N(C)C2CCCN(Cc3ccccc3F)C2)cc(OC)c1OC (stereo unspecified)	HSF1 inh -77 (no result: STAT3 act, PERK inhibitor, Hsp70 activator)
O=C(Nc1cccc(O)c1)c1cnn2cccnc12	AHR act 50
CCC(C)(C)NC(=O)CN(C(=O)c1snc(C(N)=O)c1N)c1ccc2c(c1)OCCO2	none
Cc1cc(C)c(C)c(S(=O)(=O)NCC(=O)Nc2ccc(F)cc2)c1C	none (no result: STAT3 act, PERK inhibitor, Hsp70 activator)
Cc1cc(C)n2ncc(C(=O)Nc3cccc(O)c3)c2n1	none
CCOc1cc(/C=N/O)ccc1OCc1ccc([N+](=O)[O-])cc1	AHR act 78
CN(C1CCCCC1)S(=O)(=O)c1ccc(SCC(=O)C(C)(C)C)nc1	none (no result: STAT3 act, PERK inhibitor, HSF1 inh, PolyA inh, Hsp70 activator)
CC1CC(CC(=O)NNc2nc(-c3ccccc3)cs2)C(=O)O1 (stereo unspecified)	none
Cc1nc2ccccn2c1C(=O)/C=C/c1cccc([N+](=O)[O-])c1	AHR act 60
Nc1ccc(Nc2nc3ccccc3[nH]2)cc1	none (no result: STAT3 act, PERK inhibitor, Hsp70 activator)
O=C(NNC(=O)C1CCC1)c1cccc(Cl)c1	none (no result: STAT3 act, PERK inhibitor, HSF1 inh, PolyA inh, Hsp70 activator)
CC(=O)Nc1ccc(NC2=C(Cl)C(=O)c3ccccc3C2=O)cc1	none (no result: AHR act)
COc1ccc(-c2nc(-c3ccc(Br)o3)no2)cc1OC	none
NC(=O)c1cc([N+](=O)[O-])c(Cl)cc1NCc1cccnc1	AHR act 58.4 (no result: STAT3 act, PERK inhibitor, HSF1 inh, PolyA inh, Hsp70 activator)
Cc1cc(C)cc(NC(=O)C(=S)NCc2ccccc2)c1	PERK inhibitor 2.9
CCOc1ccc(NC(=O)CN(C)C(=O)c2c(-c3ccccc3Cl)noc2C)cc1OCC	none (no result: STAT3 act, PERK inhibitor, Hsp70 activator)
c1ccc(N2CC3CCc4ccccc4C3=N2)cc1 (stereo unspecified)	AHR act 57 (no result: STAT3 act, Hsp70 activator)
O=C(Cc1ccccc1)Nc1nc(-c2cccc([N+](=O)[O-])c2)cs1	none
